Three molecules from ChEMBL document CHEMBL1154740, “Efficient microwave combinatorial synthesis of novel indolic arylpiperazine derivatives as serotoninergic ligands” (Eur J Med Chem, 2010) can be followed below.

Assay [1] addresses 5-hydroxytryptamine receptor 2A (Rattus norvegicus, UniProt P14842). Nature of the assay: Displacement of [3H]ketanserin from 5HT2A in Sprague-Dawley rat brain cortex by liquid scintillation counting. The note with it: read-out: Ki. In a few lines: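 Frontal cortex of male Sprague–Dawley rats (180–220 g), in 50 mM Tris-HCl, 0.5 mM EDTA, 10 mM MgCl2, pH 7.4, plus 0.1% ascorbate and pargyline. Triplicate 2.0 mL assays: 5-HT2A with 5 mg tissue and 0.4 nM [3H]ketanserin; 5-HT2C with 10 mg tissue and 1 nM [3H]mesulergine. 15 min at 37 °C, PEI-soaked filters. IC50 from six concentrations converted to Ki (Cheng–Prusoff).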
Background: In a radioligand displacement assay an active substance lowers the binding of a labelled ligand.

Assay [2] has as its target D(1A) dopamine receptor (Rattus norvegicus, UniProt P18901). Nature of the assay: Displacement of [3H]SCH23390 from dopamine D1 in rat striatum by liquid scintillation counting. The method, boiled down:
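Rat corpora striata membranes in 50 mM Tris–HCl with 120 mM NaCl, 5 mM KCl, 2 mM CaCl2, 1 mM MgCl2, 0.1% ascorbic acid, pargyline, pH 7.1 at 37 °C; 3 mg fresh tissue per tube. [3H]SCH-23390 at 0.4 nM final, 15 min at 37 °C, GF/B filtration. Nonspecific binding defined with piflutixol. Ki from IC50 via Cheng–Prusoff.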

The target in assay [3] is D(2) dopamine receptor (Rattus norvegicus, UniProt P61169). The experiment in a line: Displacement of [3H]spiperone from dopamine D2 in rat striatum by liquid scintillation counting. In a few lines:
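Striatal membranes (3 mg fresh tissue) in Tris–HCl with NaCl, KCl, CaCl2, MgCl2, ascorbic acid and pargyline, pH 7.1 at 37 °C. Incubated with [3H]spiperone at 0.4 nM final for 15 min at 37 °C, then filtered on GF/B. Nonspecific binding defined with (+)-butaclamol. IC50 converted to Ki by Cheng–Prusoff.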

The target in assay [4] is T1, Adrenergic receptor alpha-1 (Rattus norvegicus, UniProt P15823+P23944+P43140).
T1 sequence (P15823 whole entry): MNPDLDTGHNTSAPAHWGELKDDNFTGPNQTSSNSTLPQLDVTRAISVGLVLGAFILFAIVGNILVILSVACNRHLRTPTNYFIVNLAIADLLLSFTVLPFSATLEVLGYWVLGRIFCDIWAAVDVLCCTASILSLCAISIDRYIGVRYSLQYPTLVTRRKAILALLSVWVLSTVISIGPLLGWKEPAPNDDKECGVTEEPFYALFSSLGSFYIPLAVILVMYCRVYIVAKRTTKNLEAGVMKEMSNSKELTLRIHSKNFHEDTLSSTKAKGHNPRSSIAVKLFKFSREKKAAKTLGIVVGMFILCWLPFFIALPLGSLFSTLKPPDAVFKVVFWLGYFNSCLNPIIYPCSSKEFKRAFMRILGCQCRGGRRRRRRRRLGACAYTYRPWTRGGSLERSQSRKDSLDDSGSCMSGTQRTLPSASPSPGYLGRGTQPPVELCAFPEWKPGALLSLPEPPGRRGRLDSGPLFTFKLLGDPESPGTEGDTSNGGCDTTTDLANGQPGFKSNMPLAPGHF
T1 sequence (P23944 whole entry): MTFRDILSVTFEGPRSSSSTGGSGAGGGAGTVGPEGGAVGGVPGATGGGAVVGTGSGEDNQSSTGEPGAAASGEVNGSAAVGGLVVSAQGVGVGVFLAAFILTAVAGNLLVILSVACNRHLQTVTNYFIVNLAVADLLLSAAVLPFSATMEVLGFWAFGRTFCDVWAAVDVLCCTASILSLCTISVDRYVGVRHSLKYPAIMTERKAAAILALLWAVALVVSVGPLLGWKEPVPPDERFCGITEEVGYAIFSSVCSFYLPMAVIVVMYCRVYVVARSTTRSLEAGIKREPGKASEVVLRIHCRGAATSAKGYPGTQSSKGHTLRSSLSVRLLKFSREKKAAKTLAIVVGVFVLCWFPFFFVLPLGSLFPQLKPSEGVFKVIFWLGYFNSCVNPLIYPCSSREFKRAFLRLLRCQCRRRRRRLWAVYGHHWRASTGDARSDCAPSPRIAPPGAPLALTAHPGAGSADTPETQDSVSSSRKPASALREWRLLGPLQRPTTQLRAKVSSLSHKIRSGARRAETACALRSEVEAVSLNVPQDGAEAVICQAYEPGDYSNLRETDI
T1 sequence (P43140 whole entry): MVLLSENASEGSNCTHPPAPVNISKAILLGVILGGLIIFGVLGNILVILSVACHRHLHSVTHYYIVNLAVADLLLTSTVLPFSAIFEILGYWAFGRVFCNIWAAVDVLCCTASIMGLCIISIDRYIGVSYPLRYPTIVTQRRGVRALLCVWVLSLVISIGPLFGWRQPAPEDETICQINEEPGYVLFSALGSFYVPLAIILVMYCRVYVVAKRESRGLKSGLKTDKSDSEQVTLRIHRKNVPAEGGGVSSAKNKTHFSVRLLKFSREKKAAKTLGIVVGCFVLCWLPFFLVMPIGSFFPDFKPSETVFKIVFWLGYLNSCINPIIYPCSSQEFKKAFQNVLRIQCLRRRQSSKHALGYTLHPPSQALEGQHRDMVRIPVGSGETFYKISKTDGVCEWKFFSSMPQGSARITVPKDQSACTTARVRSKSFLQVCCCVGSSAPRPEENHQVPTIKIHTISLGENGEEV
The experiment in a line: Displacement of [3H]prozosine from alpha1 adrenergic receptor in rat brain cortex by liquid scintillation counting. The assay is classed as tissue-based. The method, boiled down:
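Brain cortex membranes (10 mg fresh tissue) in 50 mM Tris–HCl pH 7.4 at 25 °C. [3H]prazosin at 0.4 nM final, incubated 30 min at 25 °C, GF/B filtration. Nonspecific binding with […]. Ki from IC50 via Cheng–Prusoff.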

Chain of D(2) dopamine receptor (P61169 whole entry): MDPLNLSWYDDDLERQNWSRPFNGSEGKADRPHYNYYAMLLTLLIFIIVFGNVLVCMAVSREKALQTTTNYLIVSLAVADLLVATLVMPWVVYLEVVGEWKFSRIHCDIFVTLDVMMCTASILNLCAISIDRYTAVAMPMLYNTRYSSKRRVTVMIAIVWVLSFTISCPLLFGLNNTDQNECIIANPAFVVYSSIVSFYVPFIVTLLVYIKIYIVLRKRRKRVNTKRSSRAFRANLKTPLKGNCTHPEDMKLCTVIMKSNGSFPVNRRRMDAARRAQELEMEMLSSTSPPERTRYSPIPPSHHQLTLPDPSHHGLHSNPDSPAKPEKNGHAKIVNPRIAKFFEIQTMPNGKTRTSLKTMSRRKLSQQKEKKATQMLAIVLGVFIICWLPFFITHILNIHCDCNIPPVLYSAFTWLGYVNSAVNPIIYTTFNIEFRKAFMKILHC
Chain of D(1A) dopamine receptor (P18901 whole entry): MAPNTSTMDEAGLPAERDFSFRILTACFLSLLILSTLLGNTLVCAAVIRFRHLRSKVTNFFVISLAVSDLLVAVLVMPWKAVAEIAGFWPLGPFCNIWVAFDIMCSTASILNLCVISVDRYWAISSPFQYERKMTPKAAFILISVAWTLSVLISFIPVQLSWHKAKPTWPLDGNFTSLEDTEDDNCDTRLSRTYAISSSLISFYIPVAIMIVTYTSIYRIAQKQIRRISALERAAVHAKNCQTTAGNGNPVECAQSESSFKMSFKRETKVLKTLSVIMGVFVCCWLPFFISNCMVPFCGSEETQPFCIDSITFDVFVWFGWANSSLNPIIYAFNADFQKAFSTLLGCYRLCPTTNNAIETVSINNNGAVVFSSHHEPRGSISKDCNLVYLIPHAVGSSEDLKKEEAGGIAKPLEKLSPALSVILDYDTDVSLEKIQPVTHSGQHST
Chain of 5-hydroxytryptamine receptor 2A (P14842 whole entry): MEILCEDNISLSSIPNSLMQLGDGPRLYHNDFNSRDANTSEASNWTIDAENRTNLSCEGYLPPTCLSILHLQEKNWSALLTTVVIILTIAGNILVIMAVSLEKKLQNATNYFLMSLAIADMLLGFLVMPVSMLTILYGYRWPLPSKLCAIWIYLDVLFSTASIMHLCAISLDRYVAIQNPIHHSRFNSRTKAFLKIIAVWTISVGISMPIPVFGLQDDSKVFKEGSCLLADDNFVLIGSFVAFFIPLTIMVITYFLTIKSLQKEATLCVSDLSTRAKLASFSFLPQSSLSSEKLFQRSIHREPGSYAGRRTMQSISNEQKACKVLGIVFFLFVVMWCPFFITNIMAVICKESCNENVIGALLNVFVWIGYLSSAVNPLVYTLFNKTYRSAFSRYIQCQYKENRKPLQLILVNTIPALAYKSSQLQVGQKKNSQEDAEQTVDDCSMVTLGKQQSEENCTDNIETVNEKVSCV

Regarding `CCOC(=O)c1cc2cc(OCCCN3CCN(c4ccc(OC)cc4)CC3)ccc2[nH]1`, the Ki in assay [1] was 10 µM; in assay [2], “Not Active”; in assay [3], “Not Active”; in assay [4], 0.514 µM.
Turning to `CCOC(=O)c1cc2cc(OCCCN3CCN(Cc4ccc5c(c4)OCO5)CC3)ccc2[nH]1`, the Ki was 0.0261 µM in assay [1], 10 µM in assay [2] (read-out: Ki), “Not Active” in assay [3] and 0.338 µM in assay [4].
Turning to `CCOC(=O)c1cc2cc(OCCCN3CCN(c4cccc(Cl)c4)CC3)ccc2[nH]1`, the Ki was 1.07 µM in assay [2] (read-out: Ki), “Not Active” in assay [3] and 0.0329 µM in assay [4].

The term Ki denotes the dissociation constant of the complex between target and ligand, obtained from inhibition or displacement.
